Assay results as given in ChEMBL document CHEMBL1158353, “N1-Alkylated 3,4-dihydropyrimidine-2(1H)-ones: Convenient one-pot selective synthesis and evaluation of their calcium channel blocking activity” (Eur J Med Chem, 2009).

What was measured:
Sus scrofa = species: Sus scrofa; test: Inhibition of calcium channel in pig carotid artery assessed as relaxation of KCl-induced tissue contraction at 1 uM to 30 mM; type: tissue-based
Method in brief: (§1)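 Arterial strips equilibrated 90-120 min in PSS at 37 °C, pH 7.4, bubbled with 100% O₂, under ~2 g passive force (near L_0), and repeatedly contracted with 110 mM KCl (equimolar NaCl substitution) until force stabilized. Then precontracted with 110 mM KCl PSS to stable force; cumulative compound addition (1 μM to 30 mM), DMSO vehicle control. Force expressed as percent of initial maximal KCl response at each concentration.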

[1] = Inhibition of calcium channel in pig carotid artery assessed as relaxation of KCl-induced tissue contraction; type: tissue-based, Sus scrofa; method in brief: as §1

With `C=CCN1C(=O)NC(c2ccccc2)C(C(=O)OCC)=C1C` (stereo not drawn) the inhibition (Sus scrofa) was 40% and the IC50 [1] was 100 µM.

With `COC(=O)C1=C(C)NC(C)=C(C(=O)OC)C1c1ccccc1[N+](=O)[O-]` [NIFEDIPINE] the IC50 [1] was 10 µM.

`CCCCCCCCCCN1C(=O)NC(c2ccccc2)C(C(=O)OCC)=C1C` (stereo not drawn) showed an inhibition (Sus scrofa) of 40% and an IC50 [1] of 100 µM.

`CCCCCN1C(=O)NC(c2ccccc2)C(C(=O)OCC)=C1C` (stereo not drawn) showed an inhibition (Sus scrofa) of 40% and an IC50 [1] of 100 µM.

With `CCCN1C(=O)NC(c2ccccc2)C(C(=O)OCC)=C1C` (stereo not drawn) the inhibition (Sus scrofa) was 40% and the IC50 [1] was 100 µM.

Work on `CCOC(=O)C1=C(C)N(CC)C(=O)NC1c1ccccc1` (stereo not drawn) yielded an inhibition (Sus scrofa) of 40% and an IC50 [1] of 100 µM.

For `CCCCN1C(=O)NC(c2ccccc2)C(C(=O)OCC)=C1C` (stereo not drawn), the inhibition (Sus scrofa) was 40% and the IC50 [1] was 100 µM.
